Assay results from ChEMBL document CHEMBL4431336, “Ligand-based virtual screen for the discovery of novel M5 inhibitor chemotypes” (Bioorg Med Chem Lett, 2016).
Active and inactive are the calls of the source. No cut-off for these calls is given here.

Experiments:
[1] = molecular target: T1, Muscarinic acetylcholine receptor M5 (Homo sapiens) (UniProt P08912); assay: Antagonist activity at human muscarinic M5 receptor assessed as inhibition of acetylcholine-induced calcium response at 10 uM; type: functional
T1 sequence (whole entry): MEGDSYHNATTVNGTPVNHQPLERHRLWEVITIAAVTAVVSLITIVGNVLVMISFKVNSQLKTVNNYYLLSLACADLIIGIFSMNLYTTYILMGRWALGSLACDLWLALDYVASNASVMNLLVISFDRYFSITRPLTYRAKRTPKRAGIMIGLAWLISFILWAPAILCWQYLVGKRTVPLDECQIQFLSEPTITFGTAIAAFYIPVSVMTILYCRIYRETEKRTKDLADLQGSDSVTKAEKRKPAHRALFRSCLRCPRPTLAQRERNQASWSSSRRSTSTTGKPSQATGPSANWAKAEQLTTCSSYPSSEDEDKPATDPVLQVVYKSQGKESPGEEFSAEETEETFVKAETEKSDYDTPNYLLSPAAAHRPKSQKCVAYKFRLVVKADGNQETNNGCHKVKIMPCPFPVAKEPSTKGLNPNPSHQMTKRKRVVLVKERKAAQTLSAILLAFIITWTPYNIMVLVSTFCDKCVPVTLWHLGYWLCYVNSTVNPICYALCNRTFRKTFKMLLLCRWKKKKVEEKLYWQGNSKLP
Outline: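 Single-point functional assay in hM5 cells challenged with an EC80 of ACh, compound at 10 μM. Result is % inhibition, averaged from three determinations.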

[2] = molecular target: T2, Muscarinic acetylcholine receptor M5 (Homo sapiens, UniProt P08912); assay: Antagonist activity at human muscarinic M5 receptor assessed as inhibition of acetylcholine-induced calcium response; type: functional
T2 sequence (P08912 whole entry): T1 sequence (whole entry)
Outline: (§1)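 Concentration–response curves (10-point) run in cells expressing human M1, M2, M3, M4 or M5 receptors, n=3. IC50 comes from the curves, with pIC50 also reported. The residual ACh response at 30 μM is given as % ACh min (mean±SEM).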

[3] = molecular target: T3, Muscarinic acetylcholine receptor M3 (Homo sapiens, UniProt P20309); assay: Antagonist activity at human muscarinic M3 receptor assessed as inhibition of acetylcholine-induced calcium response; type: functional; outline: as §1
Target sequence in this assay (P20309 whole entry): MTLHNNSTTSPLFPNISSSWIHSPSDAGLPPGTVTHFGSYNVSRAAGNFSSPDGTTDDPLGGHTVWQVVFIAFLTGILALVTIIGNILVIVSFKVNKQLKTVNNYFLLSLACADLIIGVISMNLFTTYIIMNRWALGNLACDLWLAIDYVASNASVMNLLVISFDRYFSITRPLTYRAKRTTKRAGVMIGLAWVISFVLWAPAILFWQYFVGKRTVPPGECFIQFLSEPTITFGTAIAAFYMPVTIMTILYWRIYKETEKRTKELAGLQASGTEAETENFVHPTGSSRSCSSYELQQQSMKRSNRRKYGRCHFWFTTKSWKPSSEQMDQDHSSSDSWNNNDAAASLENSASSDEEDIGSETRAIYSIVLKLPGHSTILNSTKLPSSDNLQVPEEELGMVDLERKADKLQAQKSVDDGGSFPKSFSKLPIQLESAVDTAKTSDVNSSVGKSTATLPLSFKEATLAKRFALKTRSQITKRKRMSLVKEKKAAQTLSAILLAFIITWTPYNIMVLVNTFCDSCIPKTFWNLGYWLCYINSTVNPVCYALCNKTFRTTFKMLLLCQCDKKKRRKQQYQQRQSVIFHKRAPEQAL

[4] = molecular target: T4, Muscarinic acetylcholine receptor M1 (Homo sapiens, UniProt P11229); assay: Antagonist activity at human muscarinic M1 receptor assessed as inhibition of acetylcholine-induced calcium response; type: functional; outline: as §1
T4 sequence (P11229 whole entry): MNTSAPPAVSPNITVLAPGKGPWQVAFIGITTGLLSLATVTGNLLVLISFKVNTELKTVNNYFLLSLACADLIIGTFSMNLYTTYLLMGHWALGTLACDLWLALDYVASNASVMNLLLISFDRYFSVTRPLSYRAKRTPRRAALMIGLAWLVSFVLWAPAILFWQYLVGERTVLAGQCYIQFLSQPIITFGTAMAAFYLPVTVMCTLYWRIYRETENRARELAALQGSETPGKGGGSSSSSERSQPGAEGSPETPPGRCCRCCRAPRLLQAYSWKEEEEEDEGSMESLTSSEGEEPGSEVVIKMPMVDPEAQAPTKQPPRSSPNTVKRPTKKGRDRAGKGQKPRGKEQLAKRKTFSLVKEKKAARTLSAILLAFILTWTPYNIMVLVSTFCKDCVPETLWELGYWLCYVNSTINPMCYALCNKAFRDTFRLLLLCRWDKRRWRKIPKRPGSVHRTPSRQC

[5] = molecular target: T5, Muscarinic acetylcholine receptor M4 (Homo sapiens, UniProt P08173); assay: Antagonist activity at human muscarinic M4 receptor assessed as inhibition of acetylcholine-induced calcium response; type: functional; outline: as §1
T5 sequence (P08173 whole entry): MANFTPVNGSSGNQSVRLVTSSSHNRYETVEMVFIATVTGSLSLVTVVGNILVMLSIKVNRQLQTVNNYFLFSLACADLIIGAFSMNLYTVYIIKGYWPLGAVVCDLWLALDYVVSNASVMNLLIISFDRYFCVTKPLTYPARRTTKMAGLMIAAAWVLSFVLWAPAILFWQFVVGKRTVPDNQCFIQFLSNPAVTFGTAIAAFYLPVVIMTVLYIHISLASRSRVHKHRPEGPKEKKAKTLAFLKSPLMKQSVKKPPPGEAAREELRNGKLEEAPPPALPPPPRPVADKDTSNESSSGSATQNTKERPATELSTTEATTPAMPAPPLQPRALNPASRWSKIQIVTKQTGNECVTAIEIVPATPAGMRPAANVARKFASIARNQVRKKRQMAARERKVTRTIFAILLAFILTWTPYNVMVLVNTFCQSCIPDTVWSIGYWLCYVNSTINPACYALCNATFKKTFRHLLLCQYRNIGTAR

[6] = molecular target: T6, Muscarinic acetylcholine receptor M2 (Homo sapiens, UniProt P08172); assay: Antagonist activity at human muscarinic M2 receptor assessed as inhibition of acetylcholine-induced calcium response; type: functional; outline: as §1
T6 sequence (P08172 whole entry): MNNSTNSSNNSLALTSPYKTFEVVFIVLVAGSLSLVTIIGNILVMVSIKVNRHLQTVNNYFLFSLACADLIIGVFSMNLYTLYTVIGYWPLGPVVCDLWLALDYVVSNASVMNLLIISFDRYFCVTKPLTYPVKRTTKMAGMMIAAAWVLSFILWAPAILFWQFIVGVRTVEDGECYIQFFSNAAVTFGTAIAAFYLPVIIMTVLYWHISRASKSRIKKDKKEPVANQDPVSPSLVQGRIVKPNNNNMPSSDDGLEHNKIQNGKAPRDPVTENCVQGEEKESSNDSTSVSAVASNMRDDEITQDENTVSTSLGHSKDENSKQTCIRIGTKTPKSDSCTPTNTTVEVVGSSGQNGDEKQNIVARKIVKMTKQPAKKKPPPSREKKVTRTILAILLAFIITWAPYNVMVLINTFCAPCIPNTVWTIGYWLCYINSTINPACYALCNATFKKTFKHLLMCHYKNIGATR

[7] = molecular target: T1, Muscarinic acetylcholine receptor M5 (Homo sapiens); assay: Antagonist activity at human muscarinic M5 receptor assessed as inhibition of acetylcholine-induced calcium response at 30 uM; type: functional; outline: as §1
[8] = molecular target: T1, Muscarinic acetylcholine receptor M5 (Homo sapiens); assay: Antagonist activity at human muscarinic M5 receptor assessed as minimum acetylcholine-induced calcium response at 10 uM; type: functional; design: scale not given: the % may be the effect or the level left
[9] = molecular target: T7, Muscarinic acetylcholine receptor M2 (Homo sapiens) (UniProt P08172); assay: Antagonist activity at human muscarinic M2 receptor assessed as minimum acetylcholine-induced calcium response at 30 uM; type: functional; design: scale not given: the % may be the effect or the level left; outline: as §1
T7 sequence (whole entry): T6 sequence (P08172 whole entry)

[10] = molecular target: T8, Muscarinic acetylcholine receptor M4 (Homo sapiens) (UniProt P08173); assay: Antagonist activity at human muscarinic M4 receptor assessed as minimum acetylcholine-induced calcium response at 30 uM; type: functional; design: scale not given: the % may be the effect or the level left; outline: as §1
T8 sequence (whole entry): T5 sequence (P08173 whole entry)

[11] = molecular target: T2, Muscarinic acetylcholine receptor M5; assay: Displacement of [3H]NMS from human muscarinic M5 receptor
Outline: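 Competition binding against [3H]-N-methylscopolamine in membranes prepared from cells expressing human M5, n=3.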

[12] = molecular target: T1, Muscarinic acetylcholine receptor M5 (Homo sapiens); assay: Antagonist activity at human muscarinic M5 receptor assessed as minimum acetylcholine-induced calcium response at 30 uM; type: functional; design: scale not given: the % may be the effect or the level left; outline: as §1
[13] = molecular target: T9, Muscarinic acetylcholine receptor M1 (Homo sapiens) (UniProt P11229); assay: Antagonist activity at human muscarinic M1 receptor assessed as minimum acetylcholine-induced calcium response at 30 uM; type: functional; design: scale not given: the % may be the effect or the level left; outline: as §1
T9 sequence (whole entry): T4 sequence (P11229 whole entry)

[14] = molecular target: T3, Muscarinic acetylcholine receptor M3; assay: Antagonist activity at human muscarinic M3 receptor assessed as minimum acetylcholine-induced calcium response at 30 uM; type: functional; design: scale not given: the % may be the effect or the level left; outline: as §1
Target sequence in this assay (P20309 whole entry, looked up): as the sequence (P20309 whole entry) above

Row | Compound | inhibition [1] | IC50 ([2]; read-out: IC50) [µM] | other results
1 | Cn1cc(S(=O)(=O)N2CCC3(CC2)OCCS3)cn1 | 27% | > 10 | 
2 | Cc1nn(C)c(C)c1S(=O)(=O)N1CCC2(CC1)SCCS2 | 86% | > 10 | 
3 | Cc1nn(C)c(C)c1S(=O)(=O)N1CCC2(CC1)OCCO2 | 45% | > 10 | 
4 | Cc1nn(C)cc1S(=O)(=O)N1CCC2(CC1)OCCS2 | inactive |  | 
5 | Cc1c(S(=O)(=O)N2CCC3(CC2)OCCS3)cnn1C | 83% | > 10 | 
6 | Cn1cnc(S(=O)(=O)N2CCC3(CC2)OCCS3)c1 | inactive |  | 
7 | O=S(=O)(c1cc(F)c(F)c(F)c1)N1CCC2(CC1)OCCS2 | 55% | > 10 | 
8 | O=S(=O)(c1cc(F)cc(F)c1)N1CCC2(CC1)OCCS2 | 62% | > 10 | 

Now from value to compound, other results behind:

Row | inhibition [1] | IC50 ([2]; read-out: IC50) [µM] | Compound | other results
9 | 83% | > 10 | O=S(=O)(c1ccc(F)c(Cl)c1)N1CCC2(CC1)OCCS2 | 
10 | 37% | > 10 | Cc1nn(C)c(C)c1S(=O)(=O)N1CCC2(CCCO2)CC1 | 
11 |  | 0.246 | COc1ccc([C@@]23c4ccccc4C(=O)N2CCN3C(=O)c2cc(F)c(F)c(F)c2)cc1C | IC50 [3]: > 30 µM; IC50 [4]: > 30 µM; IC50 [5]: > 30 µM; IC50 [6]: > 30 µM
12 | 40% | > 10 | Cc1noc(C)c1S(=O)(=O)N1CCC2(CC1)OCCS2 | 
13 |  | > 10 | Cc1noc(C)c1CCc1nnc2scc(-c3ccc(Cl)cc3)n12 | inhibition [7]: 40%
14 |  | > 10 | CCN(C(=O)Cn1cc(-c2ccccc2)c(N2CCOCC2)n1)c1cccc(C)c1 | inhibition [7]: 40%
15 |  | 5.16 | Fc1cc(F)cc(-c2nnc(Cc3nc(-c4ccc5c(c4)OCO5)no3)o2)c1 | IC50 [4]: 2.8 µM; IC50 [5]: > 10 µM; Imax [1]: 70%; IC50 [6]: 0.93 µM
16 |  | 3.86 to 6.2 | Cc1nn(C)c(C)c1S(=O)(=O)N1CCC2(CC1)OCCS2 | IC50 [3]: > 10 µM; IC50 [4]: > 10 µM; Activity [8]: 12.6%; Activity [9]: 37%; Activity [10]: 55%; Ki [11]: 2.7 µM; IC50 [5]: > 10 µM; Imax [1]: 50 to 88%; IC50 ([2]; read-out: pIC50 (converted)): 0.661 µM; Activity [12]: 16%; Activity [13]: 61%; Activity [14]: 55%; IC50 [6]: > 10 µM
